Results on ten molecules are retold here after publication PMC5946624 (Dose-Response, 2018).

Like-named read-outs stand apart in the source and are kept apart here. Marks after values point to notes of the source that are not given here. Where only a bound is given, the exact number is not on record here.

For data set [1], the target named is T1, CYP2E1 (Homo sapiens, UniProt P05181). Description: Extended CYP2E1-pNP inhibition profiling. The format is biochemical. The note with it: additive up to 50 µmol/L.
Target sequence in this assay (P05181 whole entry): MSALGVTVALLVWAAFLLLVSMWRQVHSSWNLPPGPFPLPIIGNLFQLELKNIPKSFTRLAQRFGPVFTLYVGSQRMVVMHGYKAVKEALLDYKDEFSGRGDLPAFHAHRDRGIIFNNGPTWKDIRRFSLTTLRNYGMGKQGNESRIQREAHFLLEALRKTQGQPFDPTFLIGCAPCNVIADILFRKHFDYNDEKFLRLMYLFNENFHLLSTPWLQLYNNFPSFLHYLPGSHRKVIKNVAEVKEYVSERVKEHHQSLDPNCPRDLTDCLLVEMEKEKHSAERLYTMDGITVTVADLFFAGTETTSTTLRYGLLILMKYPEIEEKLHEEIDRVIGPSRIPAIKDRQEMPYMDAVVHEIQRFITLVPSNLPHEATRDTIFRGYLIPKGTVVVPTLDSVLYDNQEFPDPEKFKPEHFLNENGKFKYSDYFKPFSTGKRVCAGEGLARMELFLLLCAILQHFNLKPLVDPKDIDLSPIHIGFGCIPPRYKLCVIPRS
Target sequence in this assay (P16435 2-677 partner): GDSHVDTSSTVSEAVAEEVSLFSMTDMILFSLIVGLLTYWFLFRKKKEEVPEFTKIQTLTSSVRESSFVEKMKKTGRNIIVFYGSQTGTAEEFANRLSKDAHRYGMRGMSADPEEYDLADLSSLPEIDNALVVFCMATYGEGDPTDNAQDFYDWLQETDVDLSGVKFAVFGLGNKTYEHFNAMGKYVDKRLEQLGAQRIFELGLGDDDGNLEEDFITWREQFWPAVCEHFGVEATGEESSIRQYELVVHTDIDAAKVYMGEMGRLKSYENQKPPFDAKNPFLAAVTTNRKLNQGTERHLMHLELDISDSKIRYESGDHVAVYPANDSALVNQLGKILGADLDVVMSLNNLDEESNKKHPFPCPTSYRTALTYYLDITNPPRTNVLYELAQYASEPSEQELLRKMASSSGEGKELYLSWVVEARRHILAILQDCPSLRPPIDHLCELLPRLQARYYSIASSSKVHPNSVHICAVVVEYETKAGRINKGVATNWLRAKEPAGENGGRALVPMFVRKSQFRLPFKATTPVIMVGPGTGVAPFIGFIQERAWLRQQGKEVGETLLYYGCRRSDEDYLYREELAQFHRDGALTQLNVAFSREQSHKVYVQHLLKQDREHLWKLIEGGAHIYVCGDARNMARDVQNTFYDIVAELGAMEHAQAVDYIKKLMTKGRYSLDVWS
Target sequence in this assay (P00167 2-134 partner): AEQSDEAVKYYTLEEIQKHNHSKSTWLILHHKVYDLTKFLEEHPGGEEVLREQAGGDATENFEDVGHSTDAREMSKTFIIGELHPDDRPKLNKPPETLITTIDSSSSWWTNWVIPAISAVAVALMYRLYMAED
Data set [2] deals with Escherichia coli DH5α. Description: Growth of E coli DH5α transformed with pBTR1. The data set is classed as cell-based. The note with it: 4 hours, control = 100.
Another data set deals with E coli DH5α. Description: Growth. The format is cell-based, Escherichia coli.
Another data set relates to B megaterium MTCC 428. Description: Growth. The data set is classed as cell-based, Bacillus megaterium.
For data set [3], the system named is Escherichia coli DH5α. The note with it: 6 hours, control = 100.
In data set [4] the target is T1, CYP2E1. Description: CYP2E1 baculosome pNP hydroxylation. The note with it: for Effect on pNC formation: earlier time (10 minutes). The data set is classed as biochemical.
Target sequence in this assay (P05181 whole entry): as the sequence (P05181 whole entry) above
In data set [5] the target is T1, CYP2E1. Kind of data set: Simulation of hydroxylating activities of CYP2E1 with DROS. The data set is classed as biochemical. The note with it: after 10 minutes; for Concentration of hydroxylated product, Control, Cyt b 5 + pNP: Cyt b5, without CYP2E1; for Concentration of hydroxylated product, CYP2E1, pNP: pNP 25 µmol/L, with CYP2E1; for Concentration of hydroxylated product, CYP2E1, Cyt b 5 + pNP: with CYP2E1 and Cyt b5; for Concentration of hydroxylated product, Control, pNP: without CYP2E1. The gist of the method: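 Reconstituted hydroxylation with diffusible oxygen species used initial pNP 25 µmol/L, DLPC 20 µmol/L and CYP2E1 100 nmol/L (omitted in controls). When present: NADPH 200 µmol/L, CPR 200 nmol/L, Cyt b5 200 nmol/L, H2O2 32 µmol/L, or KO2 ≤16 µmol/L. KO2 was added from a DMSO/15-crown ether substock, giving ~1% DMSO/crown ether in the reaction. Hydroxylated product (nmol/L) was measured after 10 min.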
Target sequence in this assay (P05181 whole entry): as above
Target sequence in this assay (P16435 2-677 partner): as the sequence (P16435 2-677 partner) above
Target sequence in this assay (P00167 2-134 partner): as the sequence (P00167 2-134 partner) above

Data set [6] deals with CYP2E1. The following applies: enzyme taken at 0.1 µmol/L; cited from earlier work.

As for `Cn1c(=O)[nH]c(=O)c2[nH]cnc21` [3-Methylxanthine (MetXan), 3-Methylxanthine], the “Effect on pNP reactions” value at CYP2E1 [1] was “did not significantly perturb/inhibit”.
Turning to `Nc1nc[nH]n1` [Amitrol, amitrol], the Relative growth density in the data set with Escherichia coli DH5α [2] (amitrol 10^−3 M, + IPTG) is given as 60 (9); in the data set with Escherichia coli DH5α [2] (amitrol 10^−3 M, − IPTG), 94 (4); with Escherichia coli DH5α [2] (amitrol 10^−6 M, + IPTG), 70 (6); in the data set with Escherichia coli DH5α [2] (amitrol 10^−6 M, − IPTG), 103 (10); with Escherichia coli DH5α [2] (amitrol 10^−9 M, + IPTG), 63 (5); in the data set on Escherichia coli DH5α [2] (amitrol 10^−9 M, − IPTG), 103 (3). Further, the Relative growth density was 51 (4) with Escherichia coli DH5α [2] (amitrol 10^−12 M, + IPTG) and 50 (2) with Escherichia coli DH5α [2] (amitrol 10^−12 M, − IPTG).
`[N-]=[N+]=[N-]` [Azide, azide]: the Effect on growth entry with E coli DH5α (azide at mmol/L ranges, compared with B megaterium) is given as “much less harsh”; with E coli DH5α (nmol/L concentration of azide), “inhibitory”; with E coli DH5α (µmol/L concentration of azide), “no inhibition whatsoever”; with B megaterium MTCC 428 (azide 10^−6 to 10^−12 M), “did not impact”; with B megaterium MTCC 428 (azide at mmol/L ranges), “very effective in curbing the growth”. Also, the Relative growth density in the data set on Escherichia coli DH5α [3] (azide 10^−3 M, + IPTG) is given as 24 (3); with Escherichia coli DH5α [3] (azide 10^−3 M, − IPTG) it was 12 (5); in the data set on Escherichia coli DH5α [3] (azide 10^−6 M, + IPTG) it was 79 (5); in the data set with Escherichia coli DH5α [3] (azide 10^−6 M, − IPTG), 97 (7); with Escherichia coli DH5α [3] (azide 10^−9 M, + IPTG) it was 29 (6); in the data set with Escherichia coli DH5α [3] (azide 10^−9 M, − IPTG) it was 41 (6). In addition, the Relative growth density was 32 (3) in the data set with Escherichia coli DH5α [3] (azide 10^−12 M, + IPTG) and 107 (8) with Escherichia coli DH5α [3] (azide 10^−12 M, − IPTG).
`CCc1oc2ccccc2c1C(=O)c1ccc(O)cc1` [Bzr, benzarone]: the Ki at CYP2E1 [4] (Ki Competitive, Cheng-Prusoff from IC50, KM 14 µmol/L) is 8.7 µM; at CYP2E1 [4] (Ki Noncompetitive, calculated from IC50 (website)) it was 71 µM. In addition, the “Ki Uncompetitive” value at CYP2E1 [4] (calculated from IC50 (website)) was 62.3 µM. The “Inhibition at 10 nmol/L compared to 1 µmol/L” value on CYP2E1 [4] (initial sampling time) is on record as “greater extent of inhibition”.
For `N[C@@H](Cc1cc(I)c(O)c(I)c1)C(=O)O` [DIT, diiodotyrosine], the results for the “Effect on pNC formation” value at CYP2E1 [4] (10 nmol/L additive) and on CYP2E1 [4] (high/higher additive concentrations) were “enhanced reactions” and “inhibited pNC formation”, respectively.
Consider `OO` [H2O2], for which, on CYP2E1 [5], the “Concentration of hydroxylated product, Control, Cyt b 5 + pNP” value is reported as “Nil”; the “Concentration of hydroxylated product, CYP2E1, pNP” value is recorded as less than 10 nmol/L; the “Concentration of hydroxylated product, CYP2E1, Cyt b 5 + pNP” value is given as “∼74 nmol/L”; the “Concentration of hydroxylated product, Control, pNP” value is “Nil”.
As for `CCc1oc2ccccc2c1C(=O)c1ccc(OC)cc1` [MeOBzr, methoxybenzarone], at CYP2E1 [4] (calculated from IC50 (website)), the “Ki Uncompetitive” value is 100.9 µM. Moreover, the inhibitory constant (Ki) on CYP2E1 [4] (read-out: Ki Competitive, Cheng-Prusoff from IC50, KM 14 µmol/L) was 14.1 µM; at CYP2E1 [4] (read-out: Ki Noncompetitive, calculated from IC50 (website)) it was 115 µM.
Take `[O]O` [O2 ^˙−]: on CYP2E1 [5], the “Concentration of hydroxylated product, Control, Cyt b 5 + pNP” value is “∼70^b nmol/L”; the “Concentration of hydroxylated product, CYP2E1, pNP” value is given as “∼104^b nmol/L”; the “Concentration of hydroxylated product, CYP2E1, Cyt b 5 + pNP” value was “∼499^b nmol/L”; the “Concentration of hydroxylated product, Control, pNP” value is “∼88^b nmol/L”.
In the case of `c1ccc2[nH]ncc2c1` [indazole], the Kd with CYP2E1 [6] is 0.005 µM.
As for `O=[N+]([O-])c1ccc(O)cc1` [pNP, para-nitrophenol], the Michaelis constant (Km) on CYP2E1 [4] (read-out: 2E1-pNP KM, substrate constant used for Cheng-Prusoff) was determined as 14 µM.
